# Results published in ChEMBL document CHEMBL3585278, “Effect of deuteration on metabolism and clearance of Nerispirdine (HP184) and AVE5638” (Bioorg Med Chem, 2015).
# Key:
# Hepatocyte [1] = experiment: Drug metabolism in human hepatocytes assessed as metabolic reaction rate at 10 uM measured per 10^6 cells up to 3 hrs by LC-MS/MS analysis; format: ADME, cell-based
# Method in brief: (§1)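 Human liver S9 fraction, liver microsomes or hepatocytes were incubated with substrate or its deuterated analogue at 1 and 10 µM, with or without an NADPH-generating system. Substrate depletion over time was followed. Reaction rate was given as nmol/min/mg for S9 and microsomes, and nmol/min per 10^6 cells for hepatocytes.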
# Liver [2] = experiment: Drug metabolism in human liver S9 fraction assessed as metabolic reaction rate at 10 uM measured up to 3 hrs by LC-MS/MS analysis; format: ADME, subcellular; conditions: s9, 3 h; method in brief: as §1
# Liver microsome [3] = experiment: Drug metabolism in human liver microsomes assessed as metabolic reaction rate at 10 uM measured up to 3 hrs by LC-MS/MS analysis; format: ADME; method in brief: as §1
# Liver [4] = experiment: Drug metabolism in human liver S9 fraction assessed as metabolic reaction rate at 1 uM measured up to 3 hrs by LC-MS/MS analysis; format: ADME, subcellular; conditions: s9, 3 h; method in brief: as §1
# Liver microsome [5] = experiment: Drug metabolism in human liver microsomes assessed as metabolic reaction rate at 1 uM measured up to 3 hrs by LC-MS/MS analysis; format: ADME; method in brief: as §1
# Hepatocyte [6] = experiment: Drug metabolism in human hepatocytes assessed as metabolic reaction rate at 1 uM measured per 10^6 cells up to 3 hrs by LC-MS/MS analysis; format: ADME, cell-based; method in brief: as §1
# Hepatocyte [7] = experiment: Drug metabolism in human hepatocytes assessed as 1-(3-fluoropyridin-4-ylamino)-1H-indole-3-carboxylic acid-d4 formation at 2 to 10 uM up to 24 hrs by LC-MS/MS analysis; format: ADME, cell-based
# Method in brief: (§2)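 Plated human hepatocytes (two preparations) were incubated with parent or d14 analogue at 2 or 10 µM. Aliquots taken at several times up to 24 h were assayed by LC–MS/MS for parent, N-depropylated metabolite and carboxylic acid metabolite. Clearance was expressed as mL/h per 10^6 cells.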
# Hepatocyte [8] = experiment: Drug metabolism in human hepatocytes assessed as 1-(3-fluoropyridin-4-ylamino)-1H-indole-3-carboxylic acid formation at 2 to 10 uM up to 24 hrs by LC-MS/MS analysis; format: ADME, cell-based; method in brief: as §2
# Liver microsome [9] = experiment: Drug metabolism in human liver microsomes assessed as 1-(3-fluoropyridin-4-ylamino)-1H-indole-3-carboxylic acid-d4 formation at 5 uM up to 30 mins by LC-MS/MS analysis
# Liver microsome [10] = experiment: Clearance in human liver microsomes assessed as initial mean metabolism rate at 5 uM at protein concentration of 0.5 mg/ml measured per mg protein up to 30 mins by LC-MS/MS analysis; format: ADME; conditions: 0.5 h
# Method in brief: (§3)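 Human liver microsomes at 0.25, 0.5 or 1 mg protein/mL were incubated with 5 µM substrate (parent or d14 analogue). Aliquots taken at several times up to 30 min were assayed by LC–MS/MS for parent and N-depropylated metabolite. Initial mean metabolism rate was given as nmol/min/mg protein.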
# Hepatocyte [11] = experiment: Clearance in human hepatocytes at 10 uM measured per 10^6 cells up to 24 hrs by LC-MS/MS analysis; format: ADME, cell-based; method in brief: as §2
# Rattus norvegicus [12] = experiment: In vivo drug metabolism in Sprague-Dawley rat assessed as 1-(3-fluoropyridin-4-ylamino)-1H-indole-3-carboxylic acid-d4 formation at 20 mg/kg, po up to 48 hrs by LC-MS/MS analysis; format: ADME, organism-based
# Method in brief: (§4)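 Male Sprague–Dawley rats, 5 per compound, were dosed orally at 20 mg/kg with parent or d14 analogue. Plasma collected at several times up to 48 h was analysed by LC–MS/MS for parent, N-depropylated metabolite and carboxylic acid metabolite, giving concentration–time profiles.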
# Liver microsome [13] = experiment: Clearance in human liver microsomes assessed as initial mean metabolism rate at 5 uM at protein concentration of 0.25 mg/ml measured per mg protein up to 30 mins by LC-MS/MS analysis; format: ADME; conditions: 0.5 h; method in brief: as §3
# [14] = Tmax in Sprague-Dawley rat at 20 mg/kg, po by LC-MS/MS analysis; format: ADME, organism-based; conditions: in vivo
# Method in brief: (§5)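 Male Sprague–Dawley rats (5 per compound) received 20 mg/kg orally of parent or d14 analogue. Plasma was sampled at several times up to 48 h and assayed by LC–MS/MS. Tmax is reported with a range; Cmax, AUClast, AUC and t1/2 were derived from plasma concentration–time data.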
# [15] = Cmax in Sprague-Dawley rat at 20 mg/kg, po by LC-MS/MS analysis; format: ADME, organism-based; parameters: dose 20 mg/kg, route oral; conditions: in vivo; method in brief: as §5
# [16] = Half-life in Sprague-Dawley rat at 20 mg/kg, po by LC-MS/MS analysis; format: ADME, organism-based; conditions: in vivo; method in brief: as §5
# Hepatocyte [17] = experiment: Clearance in human hepatocytes at 2 uM measured per 10^6 cells up to 24 hrs by LC-MS/MS analysis; format: ADME, cell-based; method in brief: as §2
# Rattus norvegicus [18] = experiment: In vivo drug metabolism in Sprague-Dawley rat assessed as 1-(3-fluoropyridin-4-ylamino)-1H-indole-3-carboxylic acid formation at 20 mg/kg, po up to 48 hrs by LC-MS/MS analysis; format: ADME, organism-based; method in brief: as §4
# [19] = AUC in Sprague-Dawley rat at 20 mg/kg, po by LC-MS/MS analysis; format: ADME, organism-based; conditions: in vivo; method in brief: as §5
# [20] = AUClast in Sprague-Dawley rat at 20 mg/kg, po by LC-MS/MS analysis; format: ADME, organism-based; parameters: dose 20 mg/kg, route oral, time 0 - last; conditions: in vivo; method in brief: as §5
# Liver microsome [21] = experiment: Clearance in human liver microsomes assessed as initial mean metabolism rate at 5 uM at protein concentration of 1 mg/ml measured per mg protein up to 30 mins by LC-MS/MS analysis; format: ADME; conditions: 0.5 h; method in brief: as §3
# Liver microsome [22] = experiment: Drug formation in human liver microsomes treated with Nerispirdine at 5 uM up to 30 mins by LC-MS/MS analysis
# Rattus norvegicus [23] = experiment: In vivo drug formation in Sprague-Dawley rat treated with Nerispirdine at 20 mg/kg, po up to 48 hrs by LC-MS/MS analysis; format: ADME, organism-based; method in brief: as §4
# Hepatocyte [24] = experiment: Drug formation in human hepatocytes treated with Nerispirdine at 2 to 10 uM up to 24 hrs by LC-MS/MS analysis; format: ADME, cell-based; method in brief: as §2
# Liver microsome [25] = experiment: Drug formation in human liver microsomes treated with (3-Fluoro-pyridin-4-yl)-(3-methyl-indol-1-yl)-propylamine-d14 formation at 5 uM up to 30 mins by LC-MS/MS analysis
# Hepatocyte [26] = experiment: Drug formation in human hepatocytes treated with (3-Fluoro-pyridin-4-yl)-(3-methyl-indol-1-yl)-propylamine-d14 at 2 to 10 uM up to 24 hrs by LC-MS/MS analysis; format: ADME, cell-based; method in brief: as §2
# Rattus norvegicus [27] = experiment: In vivo drug formation in Sprague-Dawley rat treated with (3-Fluoro-pyridin-4-yl)-(3-methyl-indol-1-yl)-propylamine-d14 at 20 mg/kg, po up to 48 hrs by LC-MS/MS analysis; format: ADME, organism-based; method in brief: as §4
# Hepatocyte [28] = experiment: Drug metabolism in human hepatocytes assessed as N-(3-fluoropyridin-4-yl)-3-methyl-1H-indol-1-amine formation at 2 to 10 uM up to 24 hrs by LC-MS/MS analysis; format: ADME, cell-based; method in brief: as §2
# Liver microsome [29] = experiment: Drug metabolism in human liver microsomes assessed as N-(3-fluoropyridin-4-yl)-3-methyl-1H-indol-1-amine formation at 5 uM up to 30 mins by LC-MS/MS analysis
# Rattus norvegicus [30] = experiment: In vivo drug metabolism in Sprague-Dawley rat assessed as (3-Fluoro-pyridin-4-yl)-(3-methyl-indol-1-yl)-amine-d7 formation at 20 mg/kg, po up to 48 hrs by LC-MS/MS analysis; format: ADME, organism-based; method in brief: as §4
# Rattus norvegicus [31] = experiment: In vivo drug metabolism in Sprague-Dawley rat assessed as N-(3-fluoropyridin-4-yl)-3-methyl-1H-indol-1-amine formation at 20 mg/kg, po up to 48 hrs by LC-MS/MS analysis; format: ADME, organism-based; method in brief: as §4
compound,measurement,setting,value
NCc1cccc(C2CCN(C(=O)c3ccc(C#Cc4ccccc4F)o3)CC2)c1,Drug metabolism,Hepatocyte [1],0.016 nmol/min/10^6 cells
same,Drug metabolism,Liver [2],0.0238 nmol/min/mg
same,Drug metabolism,Liver microsome [3],0.0215 nmol/min/mg
same,Drug metabolism,Liver [4],0.0219 nmol/min/mg
same,Drug metabolism,Liver microsome [5],0.0201 nmol/min/mg
same,Drug metabolism,Hepatocyte [6],0.0143 nmol/min/10^6 cells
[2H]c1cc2c(C([2H])([2H])[2H])c([2H])n(N(c3ccncc3F)C([2H])([2H])C([2H])([2H])C([2H])([2H])[2H])c2c([2H])c1[2H],Drug metabolism,Hepatocyte [7],metabolite_detected
same,Drug metabolism,Hepatocyte [8],metabolite_detected
same,Drug metabolism,Liver microsome [9],metabolite_notdetected
same,metabolic rate,Liver microsome [10],0.638 nmol/min/mg
same,CLint,Hepatocyte [11],0.196 mL/h/10^6 cells
same,Drug metabolism,Rattus norvegicus [12],metabolite_detected
same,metabolism rate,Liver microsome [13],0.42 nmol/min/mg
same,Tmax,[14],0.5 h
same,Cmax,[15],971 ng/mL
same,half-life,[16],11.1 h
same,CLint,Hepatocyte [17],0.572 mL/h/10^6 cells
same,Drug metabolism,Rattus norvegicus [18],metabolite_detected
same,AUC,[19],3800 ng·h/mL
same,AUC(0-t),[20],3670 ng·h/mL
same,metabolic rate,Liver microsome [21],0.217 nmol/min/mg
[2H]C([2H])(N)c1cccc(C2CCN(C(=O)c3ccc(C#Cc4ccccc4F)o3)CC2)c1,Drug metabolism,Hepatocyte [1],0.0081 nmol/min/10^6 cells
same,Drug metabolism,Liver [2],0.0043 nmol/min/mg
same,Drug metabolism,Liver microsome [3],0.0045 nmol/min/mg
same,Drug metabolism,Liver [4],0.0081 nmol/min/mg
same,Drug metabolism,Liver microsome [5],0.0048 nmol/min/mg
same,Drug metabolism,Hepatocyte [6],0.0143 nmol/min/10^6 cells
Cc1cn(Nc2ccncc2F)c2ccccc12,Drug metabolism,Liver microsome [22],metabolite_detected
same,Drug metabolism,Rattus norvegicus [23],metabolite_detected
same,Drug metabolism,Hepatocyte [24],metabolite_detected
[2H]c1cc2c(C([2H])([2H])[2H])c([2H])n(Nc3ccncc3F)c2c([2H])c1[2H],Drug metabolism,Liver microsome [25],metabolite_detected
same,Drug metabolism,Hepatocyte [26],metabolite_detected
same,Drug metabolism,Rattus norvegicus [27],metabolite_detected
O=C(O)c1cn(Nc2ccncc2F)c2ccccc12,Drug metabolism,Rattus norvegicus [23],metabolite_detected
same,Drug metabolism,Hepatocyte [24],metabolite_detected
[2H]c1cc2c(C(=O)O)c([2H])n(Nc3ccncc3F)c2c([2H])c1[2H],Drug metabolism,Hepatocyte [26],metabolite_detected
same,Drug metabolism,Rattus norvegicus [27],metabolite_detected
CCCN(c1ccncc1F)n1cc(C)c2ccccc21 [NERISPIRDINE],Drug metabolism,Hepatocyte [28],metabolite_detected
same,Drug metabolism,Liver microsome [29],metabolite_detected
same,metabolic rate,Liver microsome [10],0.346 nmol/min/mg
same,CLint,Hepatocyte [11],0.2 mL/h/10^6 cells
same,metabolism rate,Liver microsome [13],1.15 nmol/min/mg
same,Drug metabolism,Rattus norvegicus [30],metabolite_detected
same,Tmax,[14],1 h
same,Cmax,[15],822 ng/mL
same,half-life,[16],10.2 h
same,CLint,Hepatocyte [17],0.415 mL/h/10^6 cells
same,AUC,[19],4180 ng·h/mL
same,Drug metabolism,Rattus norvegicus [31],metabolite_detected
same,AUC(0-t),[20],4070 ng·h/mL
same,metabolic rate,Liver microsome [21],0.253 nmol/min/mg
